ChEMBL document CHEMBL3259662 (ACS Med Chem Lett, 2014)
≈ marks a conversion by molar mass, not a printed value. Calls of active or inactive are those of the source. The calls are words filed in the database; no cut-off is given here.

Columns and labels:
Pichia kudriavzevii = assay: Antifungal activity against Candida krusei by CLSI method; assay type: functional, organism-based
[1] = Selectivity index, ratio of cytotoxicity for human KB cells to IC50 for Cryptococcus neoformans ATCC 90113; assay type: toxicity, cell-based; conditions: read-out: Selectivity Index
[2] = Selectivity index, ratio of cytotoxicity for African green monkey Vero cells to IC50 for Cryptococcus neoformans ATCC 90113; assay type: toxicity, cell-based; conditions: read-out: Selectivity Index
Cryptococcus neoformans = assay: Antifungal activity against Cryptococcus neoformans ATCC 90113 after 70 to 74 hrs by CLSI method; assay type: functional, organism-based; conditions: for IC50 / MIC: Cryptococcus neoformans, ATCC 90113
In short: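 Growth inhibition of C. neoformans per the CLSI protocol. […] MIC is the lowest test concentration with no detectable growth. MFC is the lowest concentration killing 100% of the organism.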

[3] = Selectivity index, ratio of cytotoxicity for pig LLC-PK1 cells to IC50 for Cryptococcus neoformans ATCC 90113; assay type: toxicity, cell-based; conditions: read-out: Selectivity Index
KB = assay: Cytotoxicity against human KB cells assessed as cell viability after 48 hrs by neutral red uptake assay; assay type: cell-based
In short: (§1)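 Neutral red uptake assay in human cancer lines SK-MEL, KB, BT-549 and SK-OV-3 and in noncancerous mammalian kidney cells VERO and LLC-PK1. The highest tested concentration was 10 μg/mL.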

[4] = Selectivity index, ratio of cytotoxicity for human SK-MEL cells to IC50 for Cryptococcus neoformans ATCC 90113; assay type: toxicity, cell-based; conditions: read-out: Selectivity Index
[5] = Selectivity index, ratio of cytotoxicity for human SKOV3 cells to IC50 for Cryptococcus neoformans ATCC 90113; assay type: toxicity, cell-based, SK-OV-3; conditions: read-out: Selectivity Index
SK-OV-3 = assay: Cytotoxicity against human SKOV3 cells assessed as cell viability after 48 hrs by neutral red uptake assay; assay type: cell-based; conditions: sk-ov-3, 48 h; in short: as §1
Nakaseomyces glabratus = assay: Antifungal activity against Candida glabrata by CLSI method; assay type: functional, organism-based
SK-MEL = assay: Cytotoxicity against human SK-MEL cells assessed as cell viability after 48 hrs by neutral red uptake assay; assay type: cell-based; in short: as §1
BT-549 = assay: Cytotoxicity against human BT549 cells assessed as cell viability after 48 hrs by neutral red uptake assay; assay type: cell-based; conditions: bt-549, 48 h; in short: as §1
LLC-PK1 = assay: Cytotoxicity against pig LLC-PK1 cells assessed as cell viability after 48 hrs by neutral red uptake assay; assay type: cell-based, Sus scrofa; conditions: llc-pk1, 48 h; in short: as §1
Vero = assay: Cytotoxicity against African green monkey Vero cells assessed as cell viability after 48 hrs by neutral red uptake assay; assay type: cell-based; conditions: chlorocebus sabaeus; in short: as §1
Escherichia coli = assay: Antibacterial activity against Escherichia coli ATCC 35218 after 16 to 20 hrs by CLSI method; assay type: functional, organism-based
Candida albicans = assay: Antifungal activity against Candida albicans by CLSI method; assay type: functional, organism-based
Aspergillus fumigatus = assay: Antifungal activity against Aspergillus fumigatus by CLSI method; assay type: functional, organism-based
[6] = Selectivity index, ratio of cytotoxicity for human BT549 cells to IC50 for Cryptococcus neoformans ATCC 90113; assay type: toxicity, cell-based, BT-549; conditions: read-out: Selectivity Index
[7] = Retention time of the compound by reverse phase HPLC analysis; assay type: physicochemical
In short: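 Reverse-phase HPLC on a C-18 column (25 cm × 4.6 mm, 5 μM) at 1 mL/min over 40 min. The gradient ran 85−5% with A = 0.1% TFA in H2O and B = 0.1% TFA in CH3CN. Detection was at 220 nm.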

IC50 (Cryptococcus neoformans) | MIC (Cryptococcus neoformans) | SMILES | Activity (Pichia kudriavzevii) | selectivity ratio [1] | selectivity ratio [2] | MFC100 (Cryptococcus neoformans) | selectivity ratio [3] | Activity (KB) | selectivity ratio [4] | selectivity ratio [5] | Activity (SK-OV-3) | Activity (Nakaseomyces glabratus) | Activity (SK-MEL) | Activity (BT-549) | Activity (LLC-PK1) | Activity (Vero) | Activity (Escherichia coli) | Activity (Candida albicans) | Activity (Aspergillus fumigatus) | selectivity ratio [6] | also measured
2.15 µg/mL (≈ 2.88 µM) | 2.5 µg/mL (≈ 3.35 µM) | Cc1ccc(-c2nc(C[C@H](NC(=O)[C@H](CCCNC(=N)N)NC(=O)OC(C)(C)C)C(=O)N[C@@H](CCCNC(=N)N)C(=O)NCc3ccccc3)c[nH]2)cc1 | inactive | > 4.6 | > 4.6 | 2.5 µg/mL (≈ 3.35 µM) | > 4.6 | > 10 µg/mL | > 4.6 | > 4.6 | > 10 µg/mL | inactive | > 10 µg/mL | > 10 µg/mL | > 10 µg/mL | > 10 µg/mL | inactive | inactive | inactive | > 4.6 | Retention_time [7]: 19.41 min
0.68 µg/mL (≈ 0.891 µM) | 2.5 µg/mL (≈ 3.28 µM) | COc1ccc(-c2nc(C[C@H](NC(=O)[C@H](CCCNC(=N)N)NC(=O)OC(C)(C)C)C(=O)N[C@@H](CCCNC(=N)N)C(=O)NCc3ccccc3)c[nH]2)cc1 | inactive | > 14.7 | > 14.7 | 5 µg/mL (≈ 6.55 µM) | > 14.7 | > 10 µg/mL | > 14.7 | > 14.7 | > 10 µg/mL | inactive | > 10 µg/mL | > 10 µg/mL | > 10 µg/mL | > 10 µg/mL | inactive | inactive | inactive | > 14.7 | Retention_time [7]: 18.93 min

Continued, molecule first:

SMILES | IC50 (Cryptococcus neoformans) | MIC (Cryptococcus neoformans) | Activity (Pichia kudriavzevii) | selectivity ratio [1] | selectivity ratio [2] | MFC100 (Cryptococcus neoformans) | selectivity ratio [3] | Activity (KB) | selectivity ratio [4] | selectivity ratio [5] | Activity (SK-OV-3) | Activity (Nakaseomyces glabratus) | Activity (SK-MEL) | Activity (BT-549) | Activity (LLC-PK1) | Activity (Vero) | Activity (Escherichia coli) | Activity (Candida albicans) | Activity (Aspergillus fumigatus) | selectivity ratio [6] | also measured
COC(=O)[C@H](CCCNC(=N)N)NC(=O)[C@H](Cc1c[nH]c(-c2ccc(-c3ccccc3)cc2)n1)NC(=O)[C@H](CCCNC(=N)N)NC(=O)OC(C)(C)C | 0.8 µg/mL (≈ 1.09 µM) | 1.25 µg/mL (≈ 1.7 µM) | inactive | > 12.5 | > 12.5 | 1.25 µg/mL (≈ 1.7 µM) | > 12.5 | > 10 µg/mL | > 12.5 | > 12.5 | > 10 µg/mL | inactive | > 10 µg/mL | > 10 µg/mL | > 10 µg/mL | > 10 µg/mL | inactive | inactive | inactive | > 12.5 | Retention_time [7]: 18.64 min
COC(=O)[C@H](CCCNC(=N)N)NC(=O)[C@H](Cc1c[nH]c(-c2ccc(C(C)(C)C)cc2)n1)NC(=O)[C@@H](N)CCCNC(=N)N | 0.61 µg/mL (≈ 0.994 µM) | 1.25 µg/mL (≈ 2.04 µM) | inactive | > 16.3 | > 16.3 | 1.25 µg/mL (≈ 2.04 µM) | > 16.3 | > 10 µg/mL | > 16.3 | > 16.3 | > 10 µg/mL | inactive | > 10 µg/mL | > 10 µg/mL | > 10 µg/mL | > 10 µg/mL | inactive | inactive | inactive | > 16.3 | –
Cc1ccc(-c2nc(C[C@H](NC(=O)[C@@H](N)CCCNC(=N)N)C(=O)N[C@@H](CCCNC(=N)N)C(=O)NCc3ccccc3)c[nH]2)cc1 | 0.35 µg/mL (≈ 0.541 µM) | 0.63 µg/mL (≈ 0.974 µM) | inactive | > 28.6 | > 28.6 | 10 µg/mL (≈ 15.5 µM) | > 28.6 | > 10 µg/mL | > 28.6 | > 28.6 | > 10 µg/mL | inactive | > 10 µg/mL | > 10 µg/mL | > 10 µg/mL | > 10 µg/mL | inactive | inactive | inactive | > 28.6 | –
COC(=O)[C@H](CCCNC(=N)N)NC(=O)[C@H](Cc1c[nH]c(-c2ccc(-c3ccccc3)cc2)n1)NC(=O)[C@@H](N)CCCNC(=N)N | 0.59 µg/mL (≈ 0.931 µM) | 1.25 µg/mL (≈ 1.97 µM) | inactive | > 16.9 | > 16.9 | 1.25 µg/mL (≈ 1.97 µM) | > 16.9 | > 10 µg/mL | > 16.9 | > 16.9 | > 10 µg/mL | inactive | > 10 µg/mL | > 10 µg/mL | > 10 µg/mL | > 10 µg/mL | inactive | inactive | inactive | > 16.9 | –
